In ChEMBL document CHEMBL4049414, “Can We Make Small Molecules Lean? Optimization of a Highly Lipophilic TarO Inhibitor” (J Med Chem, 2017):
Active and inactive are the calls of the source. No cut-off for these calls is given here.

Legend:
[1] = Tmax in mouse blood at 50 mg/kg, sc; assay type: ADME, organism-based
[2] = AUC (0 to x) in mouse liver at 50 mg/kg, sc; assay type: ADME, organism-based
[3] = AUC (0 to infinity) in mouse at 2 mg/kg, iv; assay type: ADME, organism-based; set-up: dose 2 mg/kg, time infinity, route intravenous; conditions: in vivo
[4] = Tmax in mouse liver at 50 mg/kg, sc; assay type: ADME, organism-based
[5] = AUC (0 to x) in mouse spleen at 50 mg/kg, sc; assay type: ADME, organism-based
[6] = AUC (0 to infinity) in rat at 1 mg/kg, iv; assay type: ADME, organism-based; set-up: dose 1 mg/kg, time infinity, route intravenous; conditions: in vivo
[7] = Clearance in rat at 1 mg/kg, iv; assay type: ADME, organism-based; conditions: in vivo
[8] = Ratio of Cmax in mouse spleen to Cmax in mouse blood at 50 mg/kg, sc; assay type: ADME, organism-based
[9] = Tmax in mouse lung at 50 mg/kg, sc; assay type: ADME, organism-based
[10] = Volume of distribution at steady state in mouse at 2 mg/kg, iv; assay type: ADME, organism-based; conditions: in vivo, read-out: Vdss
[11] = system: Staphylococcus aureus; assay: Potentiation of imipenem-induced antibacterial activity against methicillin-resistant Staphylococcus aureus COL MB 5393 infected in neutropenic balb/c mouse assessed as reduction in bacterial burden in kidney at 12.5 mg/kg, sc administered three times per day at 2, 5 and 8 hrs post challenge cotreated with imipenem measured 24 hrs post challenge; assay type: functional, organism-based
[12] = Ratio of AUC (0 to x) in mouse spleen to AUC (0 to x) in mouse blood at 50 mg/kg, sc; assay type: ADME, organism-based; conditions: read-out: Ratio AUC
[13] = system: Staphylococcus aureus; assay: Antibacterial activity against methicillin-resistant Staphylococcus aureus COL MB 5393 infected in neutropenic balb/c mouse assessed as reduction in bacterial burden in kidney at 12.5 to 50 mg/kg, sc administered three times per day at 2, 5 and 8 hrs post challenge measured 24 hrs post challenge; assay type: functional, organism-based
[14] = Cmax in mouse blood at 50 mg/kg, sc; assay type: ADME, organism-based; set-up: dose 50 mg/kg, route subcutaneous
[15] = Tmax in mouse kidney at 50 mg/kg, sc; assay type: ADME, organism-based
[16] = system: Staphylococcus aureus subsp. aureus COL; assay: Inhibition of methicillin-resistant Staphylococcus aureus COL TarO assessed as compound concentration required for potentiation of imipenem-mediated bacterial growth inhibition by 95% after 20 hrs
How it was run: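 MRSA COL grown with compound in the presence of imipenem at 4 μg/mL. Growth read by OD600. The value is the minimum concentration that inhibits 95% of growth (sMITC95).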

[17] = AUC (0 to x) in mouse blood at 50 mg/kg, sc; assay type: ADME, organism-based
[18] = Cmax in mouse spleen at 50 mg/kg, sc; assay type: ADME, organism-based; set-up: dose 50 mg/kg, route subcutaneous
[19] = Inhibition of TarO in methicillin-resistant Staphylococcus aureus membranes assessed as reduction in C55-P-P-GlcNAc production using C55-P as substrate in presence of UDP-GlcNAc by LC-MS analysis
[20] = system: Staphylococcus aureus; assay: Growth inhibition of methicillin-resistant Staphylococcus aureus COL after 20 hrs
How it was run: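 MRSA COL grown with compound alone, with no antibiotic added. Growth read by OD600. The value is the minimum concentration that inhibits 95% of growth (iMITC95).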

[21] = AUC (0 to x) in mouse kidney at 50 mg/kg, sc; assay type: ADME, organism-based
[22] = system: Staphylococcus aureus; assay: Potentiation of imipenem-induced antibacterial activity against methicillin-resistant Staphylococcus aureus COL MB 5393 infected in sc dosed neutropenic balb/c mouse assessed as reduction in bacterial burden in kidney administered three times per day at 2, 5 and 8 hrs post challenge cotreated with imipenem measured 24 hrs post challenge; assay type: functional, organism-based
[23] = Terminal half life in rat at 1 mg/kg, iv; assay type: ADME, organism-based; conditions: in vivo, read-out: beta t1/2 (converted)
[24] = system: Mus musculus; assay: Toxicity in mouse at 50 mg/kg, sc; assay type: organism-based; conditions: in vivo
[25] = AUC (0 to x) in mouse lung at 50 mg/kg, sc; assay type: ADME, organism-based
[26] = Cmax in mouse kidney at 50 mg/kg, sc; assay type: ADME, organism-based; set-up: dose 50 mg/kg, route subcutaneous
[27] = Tmax in mouse spleen at 50 mg/kg, sc; assay type: ADME, organism-based
[28] = system: Staphylococcus aureus; assay: Potentiation of imipenem-induced antibacterial activity against methicillin-resistant Staphylococcus aureus COL MB 5393 infected in neutropenic balb/c mouse assessed as log reduction in bacterial burden in kidney at 25 mg/kg, sc administered three times per day at 2, 5 and 8 hrs post challenge cotreated with imipenem measured 24 hrs post challenge; assay type: functional
[29] = Cmax in mouse lung at 50 mg/kg, sc; assay type: ADME, organism-based; set-up: dose 50 mg/kg, route subcutaneous
[30] = system: Staphylococcus aureus; assay: Potentiation of imipenem-induced antibacterial activity against methicillin-resistant Staphylococcus aureus COL MB 5393 infected in neutropenic balb/c mouse assessed as log reduction in bacterial burden in kidney at 50 mg/kg, sc administered three times per day at 2, 5 and 8 hrs post challenge cotreated with imipenem measured 24 hrs post challenge; assay type: functional
[31] = Volume of distribution at steady state in rat at 1 mg/kg, iv; assay type: ADME, organism-based; conditions: in vivo, read-out: Vdss
[32] = Cmax in mouse liver at 50 mg/kg, sc; assay type: ADME, organism-based; set-up: dose 50 mg/kg, route subcutaneous
[33] = Clearance in mouse at 2 mg/kg, iv; assay type: ADME, organism-based; conditions: in vivo
[34] = Terminal half life in mouse at 2 mg/kg, iv; assay type: ADME, organism-based; conditions: in vivo, read-out: beta t1/2 (converted)

**Q.** For `C[C@H]1[C@@H](c2cccc(C(F)(F)F)c2)OC(=O)N1C(=O)NCc1cncc2ccccc12`, which Tmax [1] is on record?
**A.** Its Tmax is 0.5 h.

**Q.** And the AUC [2]?
**A.** The AUC was 322 µM·h.

**Q.** What about the AUC(0-inf) [3] of the same compound?
**A.** The AUC(0-inf) was 1.26 µM·h.

**Q.** What about the Tmax [4] of the same compound?
**A.** The Tmax was 1 h.

**Q.** And the AUC [5]?
**A.** Its AUC is 75 µM·h.

**Q.** And the AUC(0-inf) [6]?
**A.** Its AUC(0-inf) is 0.42 µM·h.

**Q.** And the clearance [7]?
**A.** Its clearance is 92.7 to 93 mL/min/kg.

**Q.** And the Kp [8]?
**A.** The Kp was 6 to 8.

**Q.** And the Tmax [9]?
**A.** Its Tmax is 0.7 h.

**Q.** What about the Vd [10] of the same compound?
**A.** The Vd was 13.1 to 13.5 L/kg.

**Q.** And the Activity [11]?
**A.** The Activity was “inactive”.

**Q.** What about the Kp [12] of the same compound?
**A.** Its Kp is 6 to 8.

**Q.** What about the Activity [13] of the same compound?
**A.** Its Activity is “inactive”.

**Q.** What about the Cmax [14] of the same compound?
**A.** The Cmax was 4.9 µM.

**Q.** And the Tmax [15]?
**A.** The Tmax was 1 h.

**Q.** What about the MITC95 [16] of the same compound?
**A.** Its MITC95 is 250 nM.

**Q.** What about the AUC [17] of the same compound?
**A.** Its AUC is 9.9 µM·h.

**Q.** And the Cmax [18]?
**A.** The Cmax was 29 µM.

**Q.** And the IC50 [19]?
**A.** The IC50 was 162 nM.

**Q.** What about the MITC95 [20] of the same compound?
**A.** The MITC95 was > 200 µM.

**Q.** What about the AUC [21] of the same compound?
**A.** The AUC was 336 µM·h.

**Q.** And the Activity [22]?
**A.** The Activity was “Dose-dependent effect”.

**Q.** What about the half-life [23] of the same compound?
**A.** Its half-life is 1.7 h.

**Q.** And the Activity [24]?
**A.** The Activity was “Non-Toxic”.

**Q.** And the AUC [25]?
**A.** The AUC was 123 µM·h.

**Q.** And the Cmax [26]?
**A.** Its Cmax is 95 µM.

**Q.** What about the Tmax [27] of the same compound?
**A.** Its Tmax is 1 h.

**Q.** What about the “log(activity)” value [28] of the same compound?
**A.** The value was 2.

**Q.** What about the Cmax [29] of the same compound?
**A.** The Cmax was 43.7 µM.

**Q.** What about the “log(activity)” value [30] of the same compound?
**A.** The value was 2.5.

**Q.** What about the Vd [31] of the same compound?
**A.** The Vd was 6.6 L/kg.

**Q.** And the Cmax [32]?
**A.** Its Cmax is 101 µM.

**Q.** And the clearance [33]?
**A.** Its clearance is 61 to 61.4 mL/min/kg.

**Q.** And the half-life [34]?
**A.** Its half-life is 6.4 h.
